The text below walks through data of paper PMC11451551 (Science Advances, 2024).

Data set [1] has as its system digitonin-permeabilized Molt-4 cells. Kind of data set: Permeabilized cell JC-1 assay. It is filed as cell-based, human. A digest of the protocol: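 Molt-4 cells were washed into DTEB buffer (trehalose, KCl, EDTA/EGTA, 0.1% BSA, succinate, 10 mM Hepes-KOH pH 7.5) containing 2 μM JC-1, 0.01% digitonin, 10 mM β-mercaptoethanol and oligomycin (20 μg/ml). After 10 min at room temperature they were diluted with an equal volume of buffer and test compound was added. DMSO was the negative control; FCCP 10 μM final defined 100% depolarization. Fluorescence at 590 nm was read every 10 min, 37°C, 1–3 h. EC50 from % depolarization.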

Another data set relates to Molt-4 cells. The experiment in a line: Cell viability assay. It is filed as cell-based, human. A digest of the protocol:
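Molt-4 or RS4;11 leukaemia cells were plated at 50,000 per well in medium with 10% human serum. They were exposed 48 h to a threefold dilution series of test compound, 5 to 0.020 μM, each concentration in duplicate on at least three occasions. Viable cells were read by CellTiter-Glo luminescence, and EC50 was taken from a sigmoidal fit.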

The test system of another data set is anesthetized beagle dogs. Kind of data set: in vivo. It is filed as in vivo, dog. The note with it: for effect on cardiovascular parameters / effect on platelets: iv bolus.
Data set [2] relates to circulating platelets in SCID/bg mice. The experiment in a line: Assessment of platelet levels in mice. In kind it is in vivo, mouse. Conditions: single dose: 9 0.1 mg/kg iv, 10 0.6 mg/kg iv, navitoclax 50 mg/kg oral. The procedure, abridged: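 Female SCID/bg mice were randomised (15 per group) and given one dose of vehicle or test compound, intravenously or by oral gavage. At 6, 72 and 168 h, five mice per group were bled from the retro-orbital plexus under sevoflurane into heparinised vials and then euthanised without recovery. Platelets were counted on an automated haematology analyser; results are group means with SEM.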

The nature of another data set: in vivo. Conditions: male, beagle, dog, in vivo, 0.3 mg/kg. It is filed as in vivo, dog.
The next data set deals with H1650 tumors. Kind of data set: H1650 xenograft efficacy in SCID/bg mice. It is filed as in vivo, mouse. A digest of the protocol:
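H1650 or PC-9 NSCLC cells (RPMI 1640, 10% heat-inactivated FBS, ≤5 passages, mycoplasma-free) were injected subcutaneously at 5×10^6 cells into the right flank of 8-week-old female SCID/bg mice (~22 g). Docetaxel was given 7.5 mg/kg iv QDx1 and conjugates intraperitoneally. In the single-dose study (H1650 only), tumours were ~200 mm³ and treatment began on day 9, QDx1. In the other study, treatment began on day 10, Q7D×2. Volumes are means of eight tumours.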

`Cc1c(-c2ccc(N3CCc4cccc(C(=O)Nc5nc6ccccc6s5)c4C3)nc2C(=O)O)cnn1CC12CC3(C)CC(C)(C1)CC(OCCNCCS(=O)(=O)O)(C3)C2` [compound 10]: in data set [1], the “Permeabilized Molt-4 EC50” value is “subnanomolar”. The “loss of Molt-4 activity relative to 9” value with Molt-4 cells is on record as “over 30 fold”. For the same molecule, in the data set on anesthetized beagle dogs, the “effect on cardiovascular parameters” value was “only minimal to moderate effects on cardiovascular parameters” and the “effect on platelets” value is on record as “no decrease in platelets”. For the same molecule, in data set [2], the “effect on platelets at 6 hours” value was “no significant reduction of platelet number”.

As for `CC1(C)CCC(c2ccc(Cl)cc2)=C(CN2CCN(c3ccc(C(=O)NS(=O)(=O)c4ccc(N[C@H](CCN5CCOCC5)CSc5ccccc5)c(S(=O)(=O)C(F)(F)F)c4)cc3)CC2)C1` [navitoclax, reference compound], the “effect on platelets at 6 hours” value in data set [2] is on record as “severe thrombocytopenia”.

Broadly, the Cmax is the maximum level reached in the sampled fluid or tissue. Take `Cc1c(-c2ccc(N3CCc4cccc(C(=O)Nc5nc6ccccc6s5)c4C3)nc2C(=O)O)cnn1CC12CC3(C)CC(C)(C1)CC(OCCNCC[C@H](O)CO)(C3)C2` [compound 11]: the “effect on cardiovascular function” value is on record as “cardiovascular collapse in both animals” with anesthetized beagle dogs (0.3 mg/kg per minute); “no impact on blood pressure or other indices of cardiovascular function” in the data set with anesthetized beagle dogs (0.01 and 0.1 mg/kg per minute). The “plasma concentration without impact on cardiovascular function” value with anesthetized beagle dogs (infusion 0.01 and 0.1 mg/kg per minute) was at most 447 ng/mL. For the same molecule, in the data set on anesthetized beagle dogs (male, beagle, dog, in vivo), the “estimated cardiovascular TI (dog tolerated plasma level vs free 11 in monkeys)” value is reported as over 65 fold. Further, in the data set “in vivo”, the highest level (Cmax) was 1020 ng/mL.

As a reminder, the EC50 is the concentration needed to bring the measured effect to its halfway point. Take `CNCCOC12CC3(C)CC(C)(CC(Cn4ncc(-c5ccc(N6CCc7cccc(C(=O)Nc8nc9ccccc9s8)c7C6)nc5C(=O)O)c4C)(C3)C1)C2` [compound 9]: in data set [1], the “Permeabilized Molt-4 EC50” value is “subnanomolar”. Moreover, the EC50 in the data set with Molt-4 cells (read-out: Molt-4 cell EC50, 10% human serum, 48 h) came out at 8 nM. In the data set with anesthetized beagle dogs, the “effect on cardiovascular parameters” value is on record as “marked changes in cardiovascular parameters” and the “effect on platelets” value is on record as “expected thrombocytopenia”. Further, the “effect on platelets at 6 hours” value in data set [2] was “severe thrombocytopenia”.

With `CC(=O)O[C@@]12CO[C@@H]1C[C@H](O)[C@@]1(C)C(=O)[C@H](O)C3=C(C)[C@@H](OC(=O)[C@H](O)[C@@H](NC(=O)OC(C)(C)C)c4ccccc4)C[C@@](O)([C@@H](OC(=O)c4ccccc4)[C@H]21)C3(C)C` [docetaxel], in the data set with H1650 tumors (7.5 mg/kg iv QDx1, alone (single-dose ADC study)), the “tumor growth inhibition (TGI)” value was determined as 81%. In addition, the “time by which all tumors were relapsed” value in the data set with H1650 tumors (single agent) is listed as at most 46 days.
